Results on seven compounds are retold here after ChEMBL document CHEMBL4680082 (J Med Chem, 2016).

Values joined by “and” are separate entries in the source; they are usually repeats but may differ in a detail not shown here. Equal entries are not always repeated. Active and inactive are the calls of the source. No cut-off for these calls is given here.

Broadly, the Emax is the maximal effect, on the per cent scale that the assay sets.

For experiment [1], the target named is T1, 5-hydroxytryptamine receptor 2C (Homo sapiens) (UniProt P28335).
T1 sequence (whole entry): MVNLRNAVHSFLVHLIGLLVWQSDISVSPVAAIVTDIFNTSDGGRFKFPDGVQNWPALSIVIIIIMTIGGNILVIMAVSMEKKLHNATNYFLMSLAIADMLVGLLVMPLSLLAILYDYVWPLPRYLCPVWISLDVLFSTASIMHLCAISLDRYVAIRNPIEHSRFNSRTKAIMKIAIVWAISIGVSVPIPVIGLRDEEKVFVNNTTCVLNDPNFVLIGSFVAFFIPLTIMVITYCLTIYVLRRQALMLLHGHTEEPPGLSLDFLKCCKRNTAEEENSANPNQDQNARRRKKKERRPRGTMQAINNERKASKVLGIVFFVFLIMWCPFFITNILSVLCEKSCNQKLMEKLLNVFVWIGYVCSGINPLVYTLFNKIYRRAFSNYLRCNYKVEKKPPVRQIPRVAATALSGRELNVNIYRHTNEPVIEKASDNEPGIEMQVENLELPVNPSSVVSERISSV
Nature of the experiment: Agonist activity at human 5-HT2C receptor expressed in human Flp-In-293 cells assessed as induction of calcium flux incubated for 1 hr by Fluo-4 direct dye based FLIPR assay relative to 5-HT. Format: functional, cell-based. (A change in cytosolic calcium serves as a functional read-out for many receptors and channels.)

Experiment [2] deals with T2, 5-hydroxytryptamine receptor 2C (Homo sapiens, UniProt P28335).
T2 sequence (P28335 whole entry): T1 sequence (whole entry)
As to the kind of experiment: Agonist activity at human 5-HT2C INI receptor expressed in human Flp-In-293 cells assessed as induction of calcium flux incubated for 1 hr by Fluo-4 direct dye based FLIPR assay. It counts as functional, cell-based. The essentials: (§1)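 Calcium flux in Flp-In-293 cells stably expressing the human 5-HT2C INI isoform, Fluo-4 Direct loading for 1 h at 37 °C. Drug dilutions identical to those in the parallel Tango assay, 300 s read at 1 read/s, normalized to % 5-HT. Triplicate, mean ± SEM (n = 3). Bias factors were calculated from change in relative activity, log(Emax/EC50).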

Experiment [3] deals with T1, 5-hydroxytryptamine receptor 2C (Homo sapiens). As to the kind of experiment: Agonist activity at human 5-HT2C INI receptor expressed in human Flp-In-293 cells assessed as induction of calcium flux incubated for 1 hr by Fluo-4 direct dye based FLIPR assay relative to 5-HT. It counts as functional, cell-based. The essentials: as §1
Experiment [4] addresses T2, 5-hydroxytryptamine receptor 2C. Nature of the experiment: Agonist activity at human 5-HT2C INI receptor expressed in human HEK293 cells assessed as induction of beta-arrestin-2 recruitment incubated for 20 hrs by Tango assay. Format: cell-based. A digest of the protocol: (§2)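 Tango assay in HTLA cells (HEK line expressing TEV-fused β-arrestin-2 and tTA-driven luciferase) transfected with 5-HT2C INI–tTA fusion carrying a TEV site. Cells were stimulated with the same dilutions used for FLIPR, 20 h at 37 °C and 5% CO2, then lysed with Bright-Glo for 20 min at room temperature and read by luminescence. Data normalized to % 5-HT and fitted sigmoidally; n = 3 in triplicate. Bias from log(Emax/EC50).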
A general note: Recruitment of arrestin is a read-out of receptor activation apart from second messengers.

Experiment [5] concerns the target T1, 5-hydroxytryptamine receptor 2C (Homo sapiens). As to the kind of experiment: Agonist activity at human 5-HT2C INI receptor expressed in human HEK293 cells assessed as induction of beta-arrestin-2 recruitment incubated for 20 hrs by Tango assay relative to 5HT. Format: cell-based. The essentials:
as §2

The target of experiment [6] is T2, 5-hydroxytryptamine receptor 2C.
The target in experiment [7] is T3, 5-hydroxytryptamine receptor 2B (Homo sapiens, UniProt P41595).
T3 sequence (P41595 whole entry): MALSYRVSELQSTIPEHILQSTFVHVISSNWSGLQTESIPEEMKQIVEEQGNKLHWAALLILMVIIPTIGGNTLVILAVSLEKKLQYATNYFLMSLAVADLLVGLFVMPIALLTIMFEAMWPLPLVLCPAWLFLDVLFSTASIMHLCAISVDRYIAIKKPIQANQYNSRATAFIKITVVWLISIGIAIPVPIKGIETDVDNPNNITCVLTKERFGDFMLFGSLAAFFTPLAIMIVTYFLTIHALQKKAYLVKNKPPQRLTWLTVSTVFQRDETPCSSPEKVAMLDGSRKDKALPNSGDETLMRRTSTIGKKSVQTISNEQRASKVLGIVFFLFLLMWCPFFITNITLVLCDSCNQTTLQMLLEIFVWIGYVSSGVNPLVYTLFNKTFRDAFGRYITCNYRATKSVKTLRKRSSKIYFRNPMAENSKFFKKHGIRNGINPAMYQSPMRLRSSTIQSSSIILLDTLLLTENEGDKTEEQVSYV
In experiment [8] the target is T4, 5-hydroxytryptamine receptor 2A (Homo sapiens, UniProt P28223).
T4 sequence (P28223 whole entry): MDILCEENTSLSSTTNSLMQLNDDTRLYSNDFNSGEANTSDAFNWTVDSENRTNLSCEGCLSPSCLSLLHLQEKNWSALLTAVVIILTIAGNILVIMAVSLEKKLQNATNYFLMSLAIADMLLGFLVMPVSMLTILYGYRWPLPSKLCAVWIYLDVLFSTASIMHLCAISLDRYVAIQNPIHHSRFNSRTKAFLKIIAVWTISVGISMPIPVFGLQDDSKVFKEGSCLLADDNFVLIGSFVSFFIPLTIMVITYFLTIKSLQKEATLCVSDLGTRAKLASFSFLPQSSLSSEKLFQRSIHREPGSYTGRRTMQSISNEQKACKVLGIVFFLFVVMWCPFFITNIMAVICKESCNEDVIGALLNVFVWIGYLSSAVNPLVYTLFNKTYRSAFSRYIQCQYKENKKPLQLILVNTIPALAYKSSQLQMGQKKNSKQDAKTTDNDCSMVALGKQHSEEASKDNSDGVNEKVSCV
Experiment [9] has as its target T3, 5-hydroxytryptamine receptor 2B. As to the kind of experiment: Agonist activity at human 5-HT2B receptor expressed in human Flp-In-293 cells assessed as induction of calcium flux incubated for 1 hr by Fluo-4 direct dye based FLIPR assay relative to 5-HT. Format: functional, cell-based. To be noted: filed as agonist.
In experiment [10] the target is T4, 5-hydroxytryptamine receptor 2A. Nature of the experiment: Agonist activity at human 5-HT2A receptor expressed in human Flp-In-293 cells assessed as induction of calcium flux incubated for 1 hr by Fluo-4 direct dye based FLIPR assay relative to 5-HT. Format: functional, cell-based. To be noted: filed as agonist.
The target of experiment [11] is T1, 5-hydroxytryptamine receptor 2C (Homo sapiens). Nature of the experiment: Induction of Gq-mediated receptor desensitization at human 5-HT2C INI receptor expressed in human Flp-In-293 cells assessed as reduction in Emax for additional 5-HT-stimulated calcium flux at <1 uM pre-incubated for 30 mins followed by drug wash out (3 times) by Fluo-4 direct dye based FLIPR assay. Format: functional, cell-based. To be noted: dose microM <1, time 30.0 min.

The target is the same in experiment [12]. Nature of the experiment: Agonist activity at human 5-HT2C INI receptor expressed in human Flp-In-293 cells assessed as increase in [3H]myo-inositol accumulation at 1 uM after 5 mins. It counts as functional, cell-based. Conditions: filed as partial agonist. A digest of the protocol: (§3)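 PI hydrolysis: Flp-In-293 5-HT2C INI cells, 25,000/well, labelled 16-18 h with [3H]-myo-inositol (2 µCi/well) in inositol-free DMEM, washed. Drug (1 µM) in HBSS/HEPES pH 7.4 buffer for the indicated times (5 min to 40 h). LiCl (15 mM final) added 2 h before lysis with cold 50 mM formic acid at 4 °C overnight. [3H]-inositol phosphates captured on yttrium silicate beads and counted as CPM.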

For experiment [13] the target is unchanged. As to the kind of experiment: Agonist activity at human 5-HT2C INI receptor expressed in human Flp-In-293 cells assessed as increase in [3H]myo-inositol accumulation at 1 uM after 90 mins. It counts as functional, cell-based. Conditions: filed as partial agonist. The essentials: as §3
Experiment [14] has the same target. As to the kind of experiment: Agonist activity at human 5-HT2C INI receptor expressed in human Flp-In-293 cells assessed as increase in [3H]myo-inositol accumulation at 1 uM measured up to 5 hrs. Conditions: filed as partial agonist, time hrs <=5. Format: functional, cell-based. The essentials:
as §3

Experiment [15] has the same target. As to the kind of experiment: Induction of Gq-mediated receptor desensitization at human 5-HT2C INI receptor expressed in human Flp-In-293 cells assessed as reduction in Emax for [3H]myo-inositol accumulation at 1 uM after 20 hrs. It counts as functional, cell-based. To be noted: filed as partial agonist. The essentials:
as §3

For experiment [16] the target is unchanged. Nature of the experiment: Agonist activity at human 5-HT2C INI receptor expressed in human Flp-In-293 cells assessed as increase in [3H]myo-inositol accumulation at 1 uM after 30 hrs. Format: functional, cell-based. Conditions: filed as partial agonist. A digest of the protocol: as §3
Experiment [17] shares this target. As to the kind of experiment: Agonist activity at human 5-HT2C INI receptor expressed in human Flp-In-293 cells assessed as induction of calcium flux by measuring log (Emax/EC50) incubated for 1 hr by Fluo-4 direct dye based FLIPR assay. It counts as functional, cell-based. The essentials:
as §1

Experiment [18] shares this target. Nature of the experiment: Agonist activity at human 5-HT2C INI receptor expressed in human HEK293 cells assessed as induction of beta-arrestin-2 recruitment by measuring log (Emax/EC50) incubated for 20 hrs by Tango assay relative to 5HT. It counts as cell-based. The essentials:
as §2

The target is the same in experiment [19]. Nature of the experiment: Bias factor, ratio of log(Emax/EC50) of lorcaserin to test compound for agonist activity at human 5-HT2C INI receptor expressed in human Flp-In-293 cells assessed as induction of calcium flux incubated for 1 hr by Fluo-4 direct dye based FLIPR assay. Format: functional, cell-based. A digest of the protocol:
as §1

For experiment [20] the target is unchanged. Nature of the experiment: Bias factor, ratio of log(Emax/EC50) of lorcaserin to test compound for agonist activity at human 5-HT2C INI receptor expressed in human HEK293 cells assessed as induction of beta-arrestin-2 recruitment incubated for 20 hrs by Tango assay. It counts as cell-based. The essentials: as §2

Consider `C=CCOc1ccc2c(c1[C@H]1C[C@@H]1CN)CCO2`, for which the values for the maximal effect (Emax) in experiment [1] (filed as agonist), in experiment [3] (filed as agonist) and in [5] were 101%, 93% and 35%, respectively. Further, the EC50 in [2] was 26 nM; in experiment [4] (read-out: EC50), 267 nM; in experiment [6], 11 nM; in [7] it was 258 nM; in experiment [8], 618 nM.
Take `C=CCOc1ccc2oc(CC)cc2c1[C@H]1C[C@@H]1CN`: the EC50 in [2] stood at 25 nM; in experiment [4] (read-out: EC50) it was 30 nM; in experiment [6] it was 23 nM; in experiment [7], 433 nM.
In the case of `NC[C@H]1C[C@@H]1c1c(OCCF)ccc2occc12`, the Emax is 97% in experiment [1] (filed as partial agonist); 103% in experiment [9]; 98% in experiment [10]; 94% in experiment [3] (filed as partial agonist); 28% in experiment [5]. Moreover, the EC50 in [2] was 1.2 nM; in experiment [4] (read-out: EC50) it was 25 nM; in [6], 0.603 nM and 0.59 nM; in experiment [7] it was 46 nM; in experiment [8], 22 nM. In addition, in experiment [11], the outcome was inactive. For the same compound, the result in experiment [12], in experiment [13], in [14] and in experiment [15] was Active. Further, the Activity result in [16] is “Dose-dependent effect”.
For the compound `NC[C@H]1C[C@@H]1c1c(OCCF)ccc2c1CCO2`, the Emax in experiment [1] (filed as agonist) came to 76%; in experiment [10], 63%; in experiment [3] (filed as agonist), 93%; in [5] (filed as agonist), 42%. Besides, the EC50 in experiment [2] was 41 nM; in experiment [4] (read-out: EC50) it was 318 nM; in [4] (read-out: pEC50 (converted)), 324 nM; in [6], 73 nM; in experiment [8], 2320 nM.
Take `C=CCOc1ccc2occc2c1[C@H]1C[C@@H]1CN`: the maximal effect (Emax) in experiment [1] (filed as agonist) amounted to 103%; in experiment [3] (filed as agonist) it was 92%; in experiment [5] it was 25%. For the same compound, the EC50 in experiment [2] was found to be 8.7 nM; in experiment [4] (read-out: EC50) it was 20 nM; in experiment [6] it was 5.3 nM; in experiment [7] it was 348 nM; in experiment [8], 213 nM.
For the compound `CCc1cc2c([C@H]3C[C@@H]3CN)c(OCCF)ccc2o1`, the Emax is 106% in experiment [1] (filed as agonist), 93% in experiment [3] (filed as agonist) and 50% in experiment [5] (filed as agonist). Besides, the EC50 in [2] was found to be 22 nM; in experiment [4] (read-out: EC50), 96 nM; in experiment [6], 11 nM; in [7] it was 550 nM; in [8], 2210 nM.
As for `C[C@H](N)Cn1ccc2cc(F)c(Cl)cc21`, the EC50 is 2.2 nM in experiment [2], 10 nM in experiment [4] (read-out: EC50) and 10.7 nM in experiment [4] (read-out: pEC50 (converted)). Besides, the values for the maximum response (Emax) in experiment [3] (filed as agonist) and in experiment [5] (filed as agonist) were 99% and 87%, respectively. The log(ratio) in experiment [17] is 8.65; in experiment [18] it was 7.94. In addition, the values for the Ratio in experiment [19] and in experiment [20] were 0.3 and 3.3, respectively.
